ChEMBL document CHEMBL4033642, “Design and synthesis of neolamellarin a derivatives targeting heat shock protein 90” (Eur J Med Chem, 2017)

Experiments:
[1] = system: NCI-H1299; test: Antiproliferative activity against human H1299 cells after 48 hrs by resazurin dye-based fluorescence assay; assay type: functional, cell-based; settings: NCI-H1299, 48 h
Procedure, shortened: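 H1299 non-small-cell lung cells, kept subconfluent, passages 3–30, seeded 2000 cells/well; after 24 h exposed to serial concentrations in serum complete medium, 0.1% DMSO final, for 48 h. Resazurin then added, 16 h at 37 °C; fluorescence read at 544 nm excitation/595 nm emission, proportional to viable cells. IC50 from three repeats.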

[2] = system: NCI-H1299; test: Antiproliferative activity against human H1299 cells assessed as inhibition of cell viability after […] by resazurin dye-based fluorescence assay; assay type: functional
Procedure, shortened: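 H1299 cells, 2000/well, seeded 24 h, then exposed to serial compound concentrations in serum-containing complete medium for 48 h (DMSO vehicle, 0.1% final). Resazurin (2 mg/mL stock) added, 16 h at 37 °C. Fluorescence read at 544 nm ex / 595 nm em; RFU taken as proportional to living cells.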

[3] = target: T1, Heat shock protein HSP 90-alpha (Homo sapiens, UniProt P07900); test: Inhibition of FITC-GA binding to N-terminal domain of HSP90alpha (unknown origin) after 5 hrs by fluorescence polarization assay
[4] = target: T1, Heat shock protein HSP 90-alpha; test: Inhibition of HSP90alpha in human H1299 cells assessed as decrease in EGFR levels after 72 hrs by Western blot analysis; assay type: cell-based
Procedure, shortened: (§1)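 H1299 cells seeded in 15 cm dishes at 8 × 10⁴ cells/mL, 24 h, then treated at 7.5 and 15 µM for 72 h at 37 °C; DMSO-only controls. Lysed on ice 30 min, cleared at 10000 × g, protein by BCA. 25–100 µg run on 10% or 12% SDS-PAGE, blotted to nitrocellulose. Probed with antibodies to CDK2, EGFR, p-EGFR (Tyr1068), AKT, p-AKT, cleaved PARP; β-actin loading control; chemiluminescence; three repeats.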

[5] = target: T1, Heat shock protein HSP 90-alpha; test: Inhibition of HSP90alpha in human H1299 cells assessed as decrease in AKT levels after 72 hrs by Western blot analysis; assay type: cell-based; procedure, shortened: as §1
[6] = target: T1, Heat shock protein HSP 90-alpha; test: Inhibition of HSP90alpha in human H1299 cells assessed as decrease in phosphorylation of EGFR after 72 hrs by Western blot analysis; assay type: cell-based; procedure, shortened: as §1
[7] = target: T1, Heat shock protein HSP 90-alpha; test: Inhibition of HSP90alpha in human H1299 cells assessed as decrease in phosphorylation of AKT after 72 hrs by Western blot analysis; assay type: cell-based; procedure, shortened: as §1
[8] = system: NCI-H1299; test: Induction of apoptosis in human H1299 cells assessed as inhibition of expression of CDK2 after 72 hrs by Western blot analysis; assay type: functional, cell-based; procedure, shortened: as §1
[9] = system: NCI-H1299; test: Induction of apoptosis in human H1299 cells assessed as increase in cleaved PARP levels after 72 hrs by Western blot analysis; assay type: functional, cell-based; procedure, shortened: as §1

## COc1ccccc1Cn1cc(-c2ccc(O)c(O)c2)c(-c2ccc(O)c(O)c2)c1
[1]
  IC50: 8.6 µM

## COc1ccc(Cn2cc(-c3ccc(O)cc3)c(-c3ccc(O)cc3)c2)cc1OC
[1]
  IC50: 29.2 µM
[2]
  inhibition: Dose-dependent effect

## COc1cc(-c2cn(Cc3ccc(O)cc3)cc2-c2cc(OC)c(OC)c(OC)c2)cc(OC)c1OC
[1]
  IC50: > 100 µM

## COc1ccc(Cn2cc(-c3ccc(O)c(O)c3)c(-c3ccc(O)c(O)c3)c2)cc1
[3]
  IC50: 0.752 µM
[1]
  IC50: 8.3 µM
[4]
  inhibition: Dose-dependent effect
[5]
  inhibition: Dose-dependent effect
[6]
  inhibition: Dose-dependent effect
[7]
  inhibition: Dose-dependent effect
[8]
  inhibition: Dose-dependent effect
[9]
  Activity: Dose-dependent effect
[2]
  inhibition: Dose-dependent effect

## COc1ccc(Cn2cc(-c3ccc(O)cc3)c(-c3ccc(O)cc3)c2)c(OC)c1OC
[1]
  IC50: 25.1 µM

## COc1ccc(Cn2cc(-c3ccc(O)cc3)c(-c3ccc(O)cc3)c2)cc1
[1]
  IC50: 37.3 µM

## C=CCNC1=C2C[C@@H](C)C[C@H](OC)[C@H](O)[C@@H](C)/C=C(\C)[C@H](OC(N)=O)[C@@H](OC)/C=C\C=C(/C)C(=O)NC(=CC1=O)C2=O [TANESPIMYCIN]
[1]
  IC50: 0.2 µM

## COc1ccc(-c2cn(Cc3ccc(O)c(O)c3)cc2-c2ccc(OC)cc2)cc1
[1]
  IC50: 19.1 µM
[2]
  inhibition: Dose-dependent effect

## COc1ccccc1Cn1cc(-c2ccc(O)cc2)c(-c2ccc(O)cc2)c1
[1]
  IC50: 23.1 µM

## COc1ccc(-c2cn(Cc3ccc(O)c(O)c3)cc2-c2ccc(OC)c(OC)c2)cc1OC
[1]
  IC50: 23.4 µM

## COc1ccc(Cn2cc(-c3ccc(O)cc3)c(-c3ccc(O)cc3)c2)c(OC)c1
[1]
  IC50: 31.6 µM

## COc1ccc(-c2cn(Cc3ccc(O)cc3)cc2-c2ccc(OC)c(OC)c2)cc1OC
[1]
  IC50: 30.6 µM

## COc1ccc(-c2cn(Cc3ccc(O)cc3)cc2-c2ccc(OC)cc2)cc1
[1]
  IC50: 20.5 µM

## COc1cc(Cn2cc(-c3ccc(O)c(O)c3)c(-c3ccc(O)c(O)c3)c2)cc(OC)c1OC
[3]
  IC50: 0.852 µM
[1]
  IC50: 13.2 µM
[4]
  inhibition: Dose-dependent effect
[5]
  inhibition: Dose-dependent effect
[6]
  inhibition: Dose-dependent effect
[7]
  inhibition: Dose-dependent effect
[8]
  inhibition: Dose-dependent effect
[9]
  Activity: Dose-dependent effect
[2]
  inhibition: Dose-dependent effect

## Oc1ccc(-c2cn(Cc3ccccc3)cc2-c2ccc(O)cc2)cc1
[1]
  IC50: 26.9 µM

## COc1cccc(Cn2cc(-c3ccc(O)cc3)c(-c3ccc(O)cc3)c2)c1
[1]
  IC50: 25.3 µM

## COc1cc(-c2cn(Cc3ccc(O)c(O)c3)cc2-c2cc(OC)c(OC)c(OC)c2)cc(OC)c1OC
[1]
  IC50: 29.2 µM

## COc1ccc(Cn2cc(-c3ccc(O)c(O)c3)c(-c3ccc(O)c(O)c3)c2)cc1OC
[3]
  IC50: 0.374 µM
[1]
  IC50: 10.5 µM
[4]
  inhibition: Dose-dependent effect
[5]
  inhibition: Dose-dependent effect
[6]
  inhibition: Dose-dependent effect
[7]
  inhibition: Dose-dependent effect
[8]
  inhibition: Dose-dependent effect
[9]
  Activity: Dose-dependent effect
[2]
  inhibition: Dose-dependent effect

## COc1ccc(-c2cn(Cc3ccccc3O)cc2-c2ccc(OC)cc2)cc1
[1]
  IC50: 20.8 µM
